# Results reported in the M2OR odorant receptor database.
# How the values were obtained:
# UniProt Q9WVD9 = conditions: stereoisomer not certain
# How it was run: (§1)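 Transient luciferase assays in mammalian cell lines were common, though methods varied by source. The values come from published papers and their supplementary material, with extra details from the original authors when needed. Responsive refers to a measured signal the original authors judged statistically different from baseline, and non-responsive (inactive) to the remainder.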
# UniProt Q9WVN5 = target: T1, UniProt Q9WVN5; conditions: stereoisomer not certain
# T1 sequence (whole entry): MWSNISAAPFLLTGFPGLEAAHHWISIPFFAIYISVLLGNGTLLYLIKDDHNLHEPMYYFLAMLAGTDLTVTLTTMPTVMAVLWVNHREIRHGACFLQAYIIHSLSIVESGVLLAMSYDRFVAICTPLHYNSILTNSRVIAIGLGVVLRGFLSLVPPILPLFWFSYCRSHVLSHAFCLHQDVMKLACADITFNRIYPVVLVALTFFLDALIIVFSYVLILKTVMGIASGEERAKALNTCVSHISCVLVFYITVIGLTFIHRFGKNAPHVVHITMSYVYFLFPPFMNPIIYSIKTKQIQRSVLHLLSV
# How it was run: as §1
# 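Also: active if original authors judged signal statistically different from baseline.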
# Sequence of UniProt Q9WVD9 (Q9WVD9 as listed by the source): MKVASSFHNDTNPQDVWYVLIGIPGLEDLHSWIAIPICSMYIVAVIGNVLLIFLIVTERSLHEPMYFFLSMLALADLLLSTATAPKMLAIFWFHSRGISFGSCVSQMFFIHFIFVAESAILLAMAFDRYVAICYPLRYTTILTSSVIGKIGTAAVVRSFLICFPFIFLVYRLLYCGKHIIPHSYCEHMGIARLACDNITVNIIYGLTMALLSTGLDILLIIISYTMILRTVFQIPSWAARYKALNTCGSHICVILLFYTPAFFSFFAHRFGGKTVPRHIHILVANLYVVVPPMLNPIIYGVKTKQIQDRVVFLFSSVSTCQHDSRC
SMILES,odorant receptor agonist call (UniProt Q9WVD9),odorant receptor agonist call (UniProt Q9WVN5)
CCOC(=O)C(C)C,inactive,inactive
CCCCCOC(=O)CCCCC,inactive,inactive
CC(C)=CCCC(C)CCO (stereo not drawn),inactive,inactive
CCCCCCCCCC(=O)[O-].[H+],inactive,inactive
C=CCOC(=O)CCCCCC,inactive,inactive
CCC(=O)C(=O)CC,inactive,inactive
CCCCCCCCO,inactive,inactive
O=C(c1ccccc1)c1ccccc1,inactive,inactive
CC(=O)OCc1ccccc1,inactive,inactive
CCCCCCCCCS,inactive,inactive
CCCCCC1=C(C)CCC1=O,inactive,inactive
CCCCCCCCCCO,inactive,inactive
CCCCC(=O)O,inactive,active
CCCCCCCC(C)=O,inactive,inactive
CCC(C(=O)O)c1ccccc1 (stereo not drawn),inactive,inactive
CCCC(=O)C(C)=O,inactive,inactive
CC(=O)OCC=C(C)C,inactive,inactive
CCCCCCO,inactive,inactive
CCCCCO,inactive,inactive
c1ccccc1,inactive,inactive
C=C(C)C1CCC(C)C(=O)C1 (stereo not drawn),inactive,inactive
O=c1ccc2ccccc2o1,inactive,inactive
CCCCC(=O)CC,inactive,inactive
CCCCCCCC(=O)[O-].[H+],inactive,inactive
CC(=O)Oc1ccccc1,inactive,inactive
CCCCCCCCC(=O)O,inactive,inactive
CCCCCCC(C)=O,inactive,inactive
COc1cc(C(=O)O)ccc1O,inactive,inactive
CCC(=O)O,inactive,inactive
